Consider 84 variants from the RNAGym collection of RNA variant scans (doi:10.1038/s41586-018-0170-7).

B1: tRNA (parent)
chain: GUUCCGUUGGCGUAAUGGUAACGCGUCUCCCUCCUAAGGAGAAGACUGCGGGUUCGAGUCCCGUACGGAACG

Variants of B1 are the subject of this series. The series is described as follows: yeast fitness, log relative to wild type (ln ratio); higher = fitter; tRNA-Arg(CCU), competitive growth, 37 C, 1 M NaCl. In a few lines:
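Variants were counted by 125 bp paired-end Illumina sequencing after pools of a combinatorial tRNA-Arg(CCU) library, held on a HIS3 centromeric plasmid in BY4742 lacking the chromosomal gene, grew ~6.5 generations (~26.5 h) in SC-HIS 1M NaCl at 37 °C. Each genotype's fitness is the natural log of its generations relative to the wild type's. Generations were OD-scaled log2 output/input frequencies, inverse-variance weighted over replicates.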
U2C G6A C27U A43C C46U C66A A70G: the “yeast fitness (ln)” value was -0.101.

U2C G6A A43C C46U C66U A70G: the “yeast fitness (ln)” value was -0.0107.

Consider U2C G6A A43C C46U C66U A70U, for which the “yeast fitness (ln)” value is -0.209.

Turning to U2C G6A C27U A43C C46U C66U A70U C71U, the “yeast fitness (ln)” value was -0.225.

Take U2C G6A C27U C66U A69G A70G C71U: the “yeast fitness (ln)” value was -0.0741.

Regarding U2C G6A C66A A70U C71U, the “yeast fitness (ln)” value is -0.0758.

For U2C G6A C46U C66U A69G A70U, the “yeast fitness (ln)” value is -0.138.

As to U2C G6A C46U C66U A69G A70G, the “yeast fitness (ln)” value is -0.0132.

On to U2C G6A C27U C66A A70U, for which the “yeast fitness (ln)” value was -0.0448.

Turning to U2C G6A C27U A70G C71U, the “yeast fitness (ln)” value is -0.282.

As for U2C G6A A43C A70U, the “yeast fitness (ln)” value is -0.0469.

Turning to U2C G6A A43C A70G, the “yeast fitness (ln)” value was -0.231.

For U2C G6A C27U A69G A70U C71U, the “yeast fitness (ln)” value was -0.309.

As to U2C G6A C46U C66U C71U, the “yeast fitness (ln)” value was -0.164.

With U2C G6A A43C A69G C71U, the “yeast fitness (ln)” value was -0.179.

As to U2C G6A C46U C66A A70G C71U, the “yeast fitness (ln)” value was -0.142.

As for U2C G6A C46U C66U, the “yeast fitness (ln)” value was found to be 0.00338.

Turning to U2C G6A A43C C71U, the “yeast fitness (ln)” value was -0.0318.

With U2C G6A C27U A43C C46U C66U A69G A70G C71U, the “yeast fitness (ln)” value is -0.0764.

For U2C C66U A69G A70U C71U, the “yeast fitness (ln)” value was -0.404.

For U2C G6A A43C C46U C66U C71U, the “yeast fitness (ln)” value is -0.0554.

Turning to U2C G6A A69G A70G, the “yeast fitness (ln)” value is -0.0526.

Consider U2C G6A A69G A70U, for which the “yeast fitness (ln)” value was -0.0533.

On to U2C G6A C27U A43C C46U, for which the “yeast fitness (ln)” value is -0.0171.

For U2C G6U A43C C46U A69G A70U C71U, the “yeast fitness (ln)” value is -0.393.

For U2C G6A C27U C66U A70G C71U, the “yeast fitness (ln)” value was -0.0401.

As for U2C G6A C27U C46U A69G A70G, the “yeast fitness (ln)” value is -0.236.

In the case of U2C G6A C27U C46U A69G A70U, the “yeast fitness (ln)” value was -0.152.

Consider U2C G6U A43C C66A A70U C71U, for which the “yeast fitness (ln)” value was -0.272.

Consider U2C G6A A43C C66A A70U C71U, for which the “yeast fitness (ln)” value is -0.261.

Consider U2C G6A C66U A69G A70U, for which the “yeast fitness (ln)” value was -0.222.

As for U2C G6A C66U A69G A70G, the “yeast fitness (ln)” value is -0.0273.

Regarding U2C G6A C27U, the “yeast fitness (ln)” value is -0.0332.

For U2C G6A C27U C46U A70G C71U, the “yeast fitness (ln)” value was -0.239.

For U2C G6A C46U, the “yeast fitness (ln)” value was -0.0163.

Take U2C G6A A43C A69G A70U C71U: the “yeast fitness (ln)” value is -0.279.

In the case of U2C G6A A43C C46U C66U A70U C71U, the “yeast fitness (ln)” value is -0.199.

As to U2C G6A A43C C46U A69G A70G C71U, the “yeast fitness (ln)” value is -0.101.

Turning to U2C C46U A70U C71U, the “yeast fitness (ln)” value is -0.0871.

Take U2C G6A C27U A43C C66A A70U: the “yeast fitness (ln)” value is -0.0983.

Regarding U2C C66U, the “yeast fitness (ln)” value is -0.207.

In the case of U2C C66A, the “yeast fitness (ln)” value amounted to 0.0749.

Turning to U2C C66U A69G C71U, the “yeast fitness (ln)” value was -0.311.

Regarding U2C C46U C66U A69G A70U, the “yeast fitness (ln)” value was -0.0518.

For U2C C46U C66U A69G A70G, the “yeast fitness (ln)” value is -0.02.

Regarding U2C G6U A43C C66A C71U, the “yeast fitness (ln)” value is -0.0984.

As to U2C C46U C66U A70G C71U, the “yeast fitness (ln)” value was -0.00524.

U2C G6A A43C C46U: the “yeast fitness (ln)” value is -0.0201.

On to U2C G6A A43C C46U A69G C71U, for which the “yeast fitness (ln)” value was -0.0945.

For the variant U2C G6A C27U C46U C66A A69G A70G C71U, the “yeast fitness (ln)” value is -0.188.

Turning to U2C C66U A70U C71U, the “yeast fitness (ln)” value was -0.152.

As for U2C C66U A69G A70G, the “yeast fitness (ln)” value is -0.0264.

As for U2C C66U A69G A70U, the “yeast fitness (ln)” value was -0.0622.

In the case of U2C G6U A43C C66U A69G A70G C71U, the “yeast fitness (ln)” value is -0.352.

Consider U2C G6A C27U C46U A70G, for which the “yeast fitness (ln)” value is -0.0764.

U2C G6A C27U C46U A70U: the “yeast fitness (ln)” value is -0.0585.

With U2C G6A C27U A43C A69G A70G C71U, the “yeast fitness (ln)” value is -0.256.

For the variant U2C C66A A69G A70U C71U, the “yeast fitness (ln)” value is -0.496.

In the case of U2C G6A C27U A43C C66A C71U, the “yeast fitness (ln)” value is -0.333.

Regarding U2C G6A C27U C46U C66U A69G A70U, the “yeast fitness (ln)” value was -0.284.

Consider U2C G6A C27U C46U C66U A69G A70G, for which the “yeast fitness (ln)” value is -0.0335.

Take U2C G6A A43C A70U C71U: the “yeast fitness (ln)” value was -0.126.

On to U2C G6A C46U A70G, for which the “yeast fitness (ln)” value came to 0.00625.

On to U2C G6A C46U A70U, for which the “yeast fitness (ln)” value is -0.0378.

For U2C G6A C27U A43C C46U A70U C71U, the “yeast fitness (ln)” value is -0.113.

For U2C G6A A43C A69G A70U, the “yeast fitness (ln)” value was -0.0661.

U2C G6A A43C A69G A70G: the “yeast fitness (ln)” value is -0.0768.

With U2C G6A C27U A43C C46U A70G C71U, the “yeast fitness (ln)” value is -0.0979.

Consider U2C G6U A43C C46U C66A A70U C71U, for which the “yeast fitness (ln)” value was -0.153.

For the variant U2C G6A A43C A70G C71U, the “yeast fitness (ln)” value was -0.129.

Take U2C C66A A70G C71U: the “yeast fitness (ln)” value was -0.196.

Regarding U2C C46U A70G C71U, the “yeast fitness (ln)” value is -0.00238.

Regarding U2C G6A C27U A43C C46U C71U, the “yeast fitness (ln)” value was -0.115.

Turning to U2C G6A C27U C46U A69G C71U, the “yeast fitness (ln)” value is -0.172.

As for U2C G6A C27U A43C C46U C66U A70G, the “yeast fitness (ln)” value is -0.0221.

Take U2C G6A C27U A43C C46U C66U A70U: the “yeast fitness (ln)” value is -0.0567.

In the case of U2C G6A C46U C66U A69G A70G C71U, the “yeast fitness (ln)” value is -0.00401.

For U2C G6A C27U C46U C66A C71U, the “yeast fitness (ln)” value was -0.101.

Regarding U2C G6A C27U A43C C66U A70U, the “yeast fitness (ln)” value was -0.091.

Regarding U2C G6A C27U A43C C66U A70G, the “yeast fitness (ln)” value is -0.0396.

Regarding U2C G6A C27U C46U C66U A69G C71U, the “yeast fitness (ln)” value is -0.271.

For U2C G6A C46U A70G C71U, the “yeast fitness (ln)” value is -0.0308.

In the case of U2C G6A C66U A70G, the “yeast fitness (ln)” value was -0.00663.

As for U2C G6A C66U A70U, the “yeast fitness (ln)” value was -0.0364.
